Assays:
[1] = molecular target: Homeodomain-interacting protein kinase 2 (Homo sapiens) (UniProt Q9H2X6); test: Inhibition of HIPK2 (unknown origin) at 10 uM relative to control
Procedure, shortened: (§1)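 Single-point screen of each compound against a panel of 59 protein kinases, at 1 or 10 μM. The panel data are also summarised as a rescaled geometric mean selectivity score.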

[2] = molecular target: Insulin receptor-related protein (Homo sapiens) (UniProt P14616); test: Inhibition of IRR (unknown origin) at 10 uM relative to control; procedure, shortened: as §1
[3] = molecular target: T1, Protein kinase C zeta type (Homo sapiens) (UniProt Q05513); test: Inhibition of PKCz (unknown origin) at 10 uM relative to control
T1 sequence (whole entry): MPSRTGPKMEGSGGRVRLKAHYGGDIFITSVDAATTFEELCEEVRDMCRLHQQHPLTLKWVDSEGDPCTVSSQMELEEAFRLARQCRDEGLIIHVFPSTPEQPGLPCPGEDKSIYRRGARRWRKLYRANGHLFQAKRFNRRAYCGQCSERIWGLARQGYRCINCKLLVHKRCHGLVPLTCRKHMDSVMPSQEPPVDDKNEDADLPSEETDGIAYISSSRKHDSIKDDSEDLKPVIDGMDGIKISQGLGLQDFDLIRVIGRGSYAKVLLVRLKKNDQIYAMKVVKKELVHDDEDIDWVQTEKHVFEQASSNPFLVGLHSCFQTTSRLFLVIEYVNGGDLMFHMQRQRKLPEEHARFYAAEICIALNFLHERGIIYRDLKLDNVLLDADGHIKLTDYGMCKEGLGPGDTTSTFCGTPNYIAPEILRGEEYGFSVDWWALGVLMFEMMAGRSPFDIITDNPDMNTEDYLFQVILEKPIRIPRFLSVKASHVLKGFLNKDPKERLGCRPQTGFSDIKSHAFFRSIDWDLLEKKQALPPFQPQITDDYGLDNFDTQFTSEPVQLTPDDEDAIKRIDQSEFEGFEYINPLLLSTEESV
Procedure, shortened: (§2)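 Single-concentration screen of each compound against a 59-protein-kinase panel, run at 10 µM or 1 µM. Activity relative to control is shown as a heat map across the panel.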

[4] = molecular target: RAC-beta serine/threonine-protein kinase (Homo sapiens) (UniProt P31751); test: Inhibition of PKBb (unknown origin) at 10 uM relative to control; procedure, shortened: as §2
[5] = molecular target: AMP-activated protein kinase, AMPK (Homo sapiens) (UniProt P54646+O43741+P54619+Q9UGJ0+Q9Y478+Q13131+Q9UGI9); test: Inhibition of AMPK (unknown origin) at 10 uM relative to control; assay type: protein-complex assay; procedure, shortened: as §1
[6] = molecular target: Aurora kinase B (Homo sapiens) (UniProt Q96GD4); test: Inhibition of Aurora B (unknown origin) at 10 uM relative to control; procedure, shortened: as §1
[7] = molecular target: Serine/threonine-protein kinase pim-1 (Homo sapiens) (UniProt P11309); test: Inhibition of PIM1 (unknown origin) at 10 uM relative to control; procedure, shortened: as §2
[8] = molecular target: Serine/threonine-protein kinase Chk2 (Homo sapiens) (UniProt O96017); test: Inhibition of CHK2 (unknown origin) at 10 uM relative to control; procedure, shortened: as §1
[9] = molecular target: Ribosomal protein S6 kinase alpha-1 (Homo sapiens) (UniProt Q15418); test: Inhibition of RSK1 (unknown origin) at 10 uM relative to control; procedure, shortened: as §2
Ribosomal protein S6 kinase alpha-1 (Homo sapiens), sequence (Q15418 whole entry): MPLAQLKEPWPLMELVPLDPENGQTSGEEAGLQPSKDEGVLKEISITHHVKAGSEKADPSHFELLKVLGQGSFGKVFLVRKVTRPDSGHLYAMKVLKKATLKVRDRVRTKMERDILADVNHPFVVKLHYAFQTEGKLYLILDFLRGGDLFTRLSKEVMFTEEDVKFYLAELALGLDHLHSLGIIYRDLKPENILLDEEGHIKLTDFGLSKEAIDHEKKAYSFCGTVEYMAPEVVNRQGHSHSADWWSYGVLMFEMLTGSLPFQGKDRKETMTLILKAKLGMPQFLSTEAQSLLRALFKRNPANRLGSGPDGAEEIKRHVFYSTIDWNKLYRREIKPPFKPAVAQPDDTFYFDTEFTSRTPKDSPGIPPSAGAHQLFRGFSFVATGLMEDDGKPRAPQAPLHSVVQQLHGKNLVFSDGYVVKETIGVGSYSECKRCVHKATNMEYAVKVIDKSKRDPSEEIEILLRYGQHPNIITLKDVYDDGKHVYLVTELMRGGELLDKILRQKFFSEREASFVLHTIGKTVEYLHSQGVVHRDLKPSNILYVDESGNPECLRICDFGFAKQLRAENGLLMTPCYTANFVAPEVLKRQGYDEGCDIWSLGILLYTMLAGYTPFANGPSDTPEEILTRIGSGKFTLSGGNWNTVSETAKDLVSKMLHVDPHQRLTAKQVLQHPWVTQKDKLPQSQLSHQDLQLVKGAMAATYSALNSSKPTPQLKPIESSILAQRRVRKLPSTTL

[10] = molecular target: Ribosomal protein S6 kinase alpha-3 (Homo sapiens) (UniProt P51812); test: Inhibition of RSK2 (unknown origin) at 10 uM relative to control
Ribosomal protein S6 kinase alpha-3 (Homo sapiens), sequence (P51812 whole entry): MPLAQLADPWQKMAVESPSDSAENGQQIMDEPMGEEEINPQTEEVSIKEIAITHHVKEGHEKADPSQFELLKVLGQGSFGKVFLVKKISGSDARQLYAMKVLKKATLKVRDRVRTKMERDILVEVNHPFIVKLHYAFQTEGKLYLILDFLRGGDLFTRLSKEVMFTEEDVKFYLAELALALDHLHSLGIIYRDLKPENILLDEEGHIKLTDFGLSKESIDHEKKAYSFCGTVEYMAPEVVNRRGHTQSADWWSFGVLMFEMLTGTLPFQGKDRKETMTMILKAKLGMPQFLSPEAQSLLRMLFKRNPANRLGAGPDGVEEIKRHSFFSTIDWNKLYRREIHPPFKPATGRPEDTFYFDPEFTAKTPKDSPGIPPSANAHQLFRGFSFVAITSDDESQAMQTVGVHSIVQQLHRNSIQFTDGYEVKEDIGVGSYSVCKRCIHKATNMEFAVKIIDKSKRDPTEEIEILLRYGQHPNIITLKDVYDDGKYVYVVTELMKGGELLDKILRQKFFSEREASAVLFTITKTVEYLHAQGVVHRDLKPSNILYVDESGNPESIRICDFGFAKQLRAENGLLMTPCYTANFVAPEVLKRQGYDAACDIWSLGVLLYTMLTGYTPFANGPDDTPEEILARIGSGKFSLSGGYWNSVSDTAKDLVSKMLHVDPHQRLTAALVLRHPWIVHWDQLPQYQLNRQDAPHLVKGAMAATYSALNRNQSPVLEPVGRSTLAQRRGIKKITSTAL
Procedure, shortened: (§3)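 Single-concentration screen across a panel of 59 protein kinases, with each compound tested at one fixed concentration. The read-out is residual kinase activity relative to control. Panel results are also condensed into a rescaled geometric mean (RGM) selectivity score.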

[11] = molecular target: Ribosomal protein S6 kinase alpha-5 (Homo sapiens) (UniProt O75582); test: Inhibition of MSK1 (unknown origin) at 10 uM relative to control; procedure, shortened: as §2
[12] = molecular target: Leucine-rich repeat serine/threonine-protein kinase 2 (Homo sapiens, UniProt Q5S007, G2019S); test: Inhibition of recombinant human GST-tagged LRRK2 G2019S mutant catalytic domain (970 to 2527 residues) expressed in baculovirus expression system by radiometric assay
Leucine-rich repeat serine/threonine-protein kinase 2, sequence (Q5S007 whole entry G2019S, the tested form may be a part): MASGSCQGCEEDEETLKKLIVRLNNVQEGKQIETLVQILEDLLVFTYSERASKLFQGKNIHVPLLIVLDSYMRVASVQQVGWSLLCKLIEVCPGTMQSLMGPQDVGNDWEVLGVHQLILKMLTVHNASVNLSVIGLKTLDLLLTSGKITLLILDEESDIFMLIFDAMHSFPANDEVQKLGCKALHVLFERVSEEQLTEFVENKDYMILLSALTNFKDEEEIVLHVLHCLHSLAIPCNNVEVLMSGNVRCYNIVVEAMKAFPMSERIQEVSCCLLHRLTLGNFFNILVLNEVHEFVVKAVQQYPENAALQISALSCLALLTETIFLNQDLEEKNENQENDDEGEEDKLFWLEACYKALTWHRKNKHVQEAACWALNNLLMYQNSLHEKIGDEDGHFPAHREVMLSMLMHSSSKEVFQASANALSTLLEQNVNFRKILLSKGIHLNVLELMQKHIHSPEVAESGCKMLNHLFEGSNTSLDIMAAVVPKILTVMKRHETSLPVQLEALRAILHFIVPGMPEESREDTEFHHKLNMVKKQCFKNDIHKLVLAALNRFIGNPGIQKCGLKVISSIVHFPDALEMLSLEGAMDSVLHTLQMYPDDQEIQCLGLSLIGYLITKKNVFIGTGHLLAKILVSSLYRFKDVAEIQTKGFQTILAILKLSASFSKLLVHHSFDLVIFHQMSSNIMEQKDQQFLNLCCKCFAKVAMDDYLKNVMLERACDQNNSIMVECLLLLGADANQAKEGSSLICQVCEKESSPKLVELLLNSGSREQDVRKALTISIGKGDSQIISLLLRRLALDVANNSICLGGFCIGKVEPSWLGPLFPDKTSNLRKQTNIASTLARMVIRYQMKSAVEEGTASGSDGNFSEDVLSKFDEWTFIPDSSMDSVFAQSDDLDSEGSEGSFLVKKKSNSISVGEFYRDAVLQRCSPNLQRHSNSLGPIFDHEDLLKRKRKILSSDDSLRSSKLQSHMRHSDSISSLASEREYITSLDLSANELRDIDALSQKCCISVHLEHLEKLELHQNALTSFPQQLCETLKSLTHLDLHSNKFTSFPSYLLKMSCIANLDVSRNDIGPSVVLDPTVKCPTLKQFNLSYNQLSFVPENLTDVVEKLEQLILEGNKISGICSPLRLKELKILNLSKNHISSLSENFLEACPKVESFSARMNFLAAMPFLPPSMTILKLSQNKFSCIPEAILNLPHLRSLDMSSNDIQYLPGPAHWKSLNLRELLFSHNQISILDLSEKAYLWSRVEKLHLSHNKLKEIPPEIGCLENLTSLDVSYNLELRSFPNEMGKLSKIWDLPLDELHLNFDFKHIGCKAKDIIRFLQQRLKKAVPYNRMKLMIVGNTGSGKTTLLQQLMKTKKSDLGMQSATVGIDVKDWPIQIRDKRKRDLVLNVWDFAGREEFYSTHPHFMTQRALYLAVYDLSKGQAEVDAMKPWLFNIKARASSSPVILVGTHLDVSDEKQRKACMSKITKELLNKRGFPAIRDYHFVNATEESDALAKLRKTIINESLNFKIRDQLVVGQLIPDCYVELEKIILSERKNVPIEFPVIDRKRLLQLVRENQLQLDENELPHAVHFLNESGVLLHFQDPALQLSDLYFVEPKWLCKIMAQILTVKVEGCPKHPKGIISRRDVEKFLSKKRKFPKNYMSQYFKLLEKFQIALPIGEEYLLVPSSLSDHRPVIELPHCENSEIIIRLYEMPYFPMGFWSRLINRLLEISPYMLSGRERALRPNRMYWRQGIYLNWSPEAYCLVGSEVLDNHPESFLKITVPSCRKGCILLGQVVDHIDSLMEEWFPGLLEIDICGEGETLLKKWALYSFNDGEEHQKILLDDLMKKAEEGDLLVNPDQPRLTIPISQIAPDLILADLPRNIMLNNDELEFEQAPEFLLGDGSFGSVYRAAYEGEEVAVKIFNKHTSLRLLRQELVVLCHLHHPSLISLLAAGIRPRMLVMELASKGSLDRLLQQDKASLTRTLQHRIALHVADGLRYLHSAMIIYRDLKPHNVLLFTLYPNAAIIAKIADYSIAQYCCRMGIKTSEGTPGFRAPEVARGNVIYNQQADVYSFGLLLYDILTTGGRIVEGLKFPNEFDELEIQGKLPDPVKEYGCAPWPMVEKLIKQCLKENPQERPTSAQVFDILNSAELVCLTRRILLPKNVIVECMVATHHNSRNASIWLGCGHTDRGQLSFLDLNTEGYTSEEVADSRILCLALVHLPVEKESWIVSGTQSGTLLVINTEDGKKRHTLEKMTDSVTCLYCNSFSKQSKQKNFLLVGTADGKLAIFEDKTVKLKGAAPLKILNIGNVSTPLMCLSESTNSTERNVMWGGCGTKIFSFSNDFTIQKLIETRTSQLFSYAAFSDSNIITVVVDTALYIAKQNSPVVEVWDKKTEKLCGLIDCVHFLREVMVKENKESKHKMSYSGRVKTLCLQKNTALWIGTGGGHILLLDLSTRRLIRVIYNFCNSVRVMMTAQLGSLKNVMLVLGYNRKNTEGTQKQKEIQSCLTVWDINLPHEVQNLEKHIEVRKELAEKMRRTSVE

[13] = species on record: Homo sapiens; test: Inhibition of VEGFR (unknown origin) at 10 uM relative to control; procedure, shortened: as §3
[14] = molecular target: Mitogen-activated protein kinase 8 (Homo sapiens) (UniProt P45983); test: Inhibition of JNK1 (unknown origin) at 10 uM relative to control; procedure, shortened: as §1
[15] = molecular target: RAC-alpha serine/threonine-protein kinase (Homo sapiens) (UniProt P31749); test: Inhibition of PKBa (unknown origin) at 10 uM relative to control; procedure, shortened: as §2
RAC-alpha serine/threonine-protein kinase (Homo sapiens), sequence (P31749 whole entry): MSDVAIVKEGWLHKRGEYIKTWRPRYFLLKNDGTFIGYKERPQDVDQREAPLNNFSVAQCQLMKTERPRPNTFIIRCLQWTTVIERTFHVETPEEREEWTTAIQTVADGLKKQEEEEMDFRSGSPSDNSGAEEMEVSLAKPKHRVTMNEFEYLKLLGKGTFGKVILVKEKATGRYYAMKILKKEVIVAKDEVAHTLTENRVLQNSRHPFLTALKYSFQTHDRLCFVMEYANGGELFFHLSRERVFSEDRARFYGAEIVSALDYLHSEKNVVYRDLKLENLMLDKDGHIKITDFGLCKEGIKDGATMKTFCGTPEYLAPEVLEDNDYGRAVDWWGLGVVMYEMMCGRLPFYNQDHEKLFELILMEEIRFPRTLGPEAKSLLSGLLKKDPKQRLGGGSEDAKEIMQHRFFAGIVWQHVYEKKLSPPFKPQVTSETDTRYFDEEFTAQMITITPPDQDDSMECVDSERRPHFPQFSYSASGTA

[16] = molecular target: T2, Serine/threonine-protein kinase Sgk1 (Homo sapiens) (UniProt O00141); test: Inhibition of SGK1 (unknown origin) at 10 uM relative to control; procedure, shortened: as §3
T2 sequence (whole entry): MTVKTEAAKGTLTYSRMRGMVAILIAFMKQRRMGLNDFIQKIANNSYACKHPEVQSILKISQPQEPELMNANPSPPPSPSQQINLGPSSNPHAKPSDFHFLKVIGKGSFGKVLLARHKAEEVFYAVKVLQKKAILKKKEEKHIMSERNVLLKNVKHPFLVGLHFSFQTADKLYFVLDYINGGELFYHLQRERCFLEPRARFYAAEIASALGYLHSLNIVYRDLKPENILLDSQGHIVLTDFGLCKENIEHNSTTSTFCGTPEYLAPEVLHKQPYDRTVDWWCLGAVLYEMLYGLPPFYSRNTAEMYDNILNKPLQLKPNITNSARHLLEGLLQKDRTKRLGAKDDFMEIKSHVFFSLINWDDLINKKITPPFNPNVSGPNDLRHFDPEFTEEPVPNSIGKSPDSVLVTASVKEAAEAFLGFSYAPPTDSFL

[17] = molecular target: T3, MAP kinase-activated protein kinase 5 (Homo sapiens) (UniProt Q8IW41); test: Inhibition of PRAK (unknown origin) at 10 uM relative to control; procedure, shortened: as §2
T3 sequence (whole entry): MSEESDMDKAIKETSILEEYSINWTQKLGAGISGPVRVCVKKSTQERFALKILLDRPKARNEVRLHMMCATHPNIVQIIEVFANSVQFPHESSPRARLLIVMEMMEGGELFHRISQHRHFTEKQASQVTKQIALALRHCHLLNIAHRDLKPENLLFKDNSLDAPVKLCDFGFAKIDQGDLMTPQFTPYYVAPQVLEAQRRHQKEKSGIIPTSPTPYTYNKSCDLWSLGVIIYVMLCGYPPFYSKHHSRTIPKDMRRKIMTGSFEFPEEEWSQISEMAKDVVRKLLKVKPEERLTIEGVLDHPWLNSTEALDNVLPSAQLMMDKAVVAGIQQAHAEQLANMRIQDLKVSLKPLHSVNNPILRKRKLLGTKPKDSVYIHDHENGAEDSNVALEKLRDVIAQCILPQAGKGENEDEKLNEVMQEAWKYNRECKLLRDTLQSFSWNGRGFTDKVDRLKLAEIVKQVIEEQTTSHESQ

[18] = molecular target: Tyrosine-protein kinase Yes (Homo sapiens) (UniProt P07947); test: Inhibition of YES1 (unknown origin) at 10 uM relative to control; procedure, shortened: as §3
Tyrosine-protein kinase Yes (Homo sapiens), sequence (P07947 2-543 limits assumed): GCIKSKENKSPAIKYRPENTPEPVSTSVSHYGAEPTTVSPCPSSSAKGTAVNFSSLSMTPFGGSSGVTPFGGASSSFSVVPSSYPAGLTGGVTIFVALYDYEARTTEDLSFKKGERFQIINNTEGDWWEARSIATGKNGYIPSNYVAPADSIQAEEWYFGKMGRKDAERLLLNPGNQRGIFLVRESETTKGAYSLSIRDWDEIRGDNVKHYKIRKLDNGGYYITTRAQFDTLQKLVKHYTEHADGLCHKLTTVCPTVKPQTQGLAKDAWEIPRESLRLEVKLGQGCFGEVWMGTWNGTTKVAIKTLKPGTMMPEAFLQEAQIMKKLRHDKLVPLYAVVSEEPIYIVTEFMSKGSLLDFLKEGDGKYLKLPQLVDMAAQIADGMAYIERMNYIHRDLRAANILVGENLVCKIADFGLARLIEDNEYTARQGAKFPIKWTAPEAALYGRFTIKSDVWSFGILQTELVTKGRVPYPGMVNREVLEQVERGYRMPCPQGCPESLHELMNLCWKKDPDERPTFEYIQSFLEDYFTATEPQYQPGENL

[19] = molecular target: Maternal embryonic leucine zipper kinase (Homo sapiens) (UniProt Q14680); test: Inhibition of MELK (unknown origin) at 10 uM relative to control; procedure, shortened: as §2

| Structure (SMILES) | inhibition [1] | inhibition [2] | inhibition [3] | inhibition [4] | inhibition [5] | inhibition [6] | inhibition [7] | inhibition [8] | inhibition [9] | inhibition [10] | inhibition [11] | IC50 [12] | inhibition [13] | inhibition [14] | inhibition [15] | inhibition [16] | inhibition [17] | inhibition [18] | inhibition [19] |
| --- | --- | --- | --- | --- | --- | --- | --- | --- | --- | --- | --- | --- | --- | --- | --- | --- | --- | --- | --- |
| Cc1n[nH]c2ccnc(NC3CCCCC3)c12 | 38% | 70% | 0% | 24% | 29% | 80% | 66% | 37% | 59% | 51% | 55% | 0.39 µM | 43% | 32% | 29% | 41% | 3% | 30% | 91% |
| Cc1n[nH]c2ccnc(Nc3ccc4ncsc4c3)c12 |  |  |  |  |  |  |  | 36% | 84% | 73% | 77% | 0.13 to 0.38 µM |  | 56% |  |  | 10% |  |  |
| Cc1n[nH]c2ccnc(OC3CCCCC3)c12 | 56% | 66% | 19% | 28% | 82% | 88% | 60% | 63% | 84% | 73% | 92% | 0.067 µM | 76% | 86% | 55% | 73% | 7% | 44% | 95% |
| CC(C)n1cc(-c2n[nH]c3ccnc(OC4CCOCC4)c23)cn1 |  |  |  |  |  |  |  |  |  |  |  | 0.011 µM |  |  |  |  |  |  |  |
| c1cc(-c2n[nH]c3ccnc(OC4CCOCC4)c23)cc(N2CCOCC2)n1 |  |  |  |  |  |  |  |  |  |  |  | 0.012 µM |  |  |  |  |  |  |  |
| Cc1n[nH]c2ccnc(Nc3ccccc3F)c12 | 50% | 77% | 0% | 15% | 56% | 80% | 67% | 26% | 61% | 38% | 43% | 0.15 µM | 67% | 55% | 34% | 69% | 11% | 26% | 83% |
